Screens deposited in PubChem BioAssay by Sanford-Burnham Center for Chemical Genomics.
In the library only some 1.5% were active in any assay of this set; here they are far more common.
Rev-erbA mod: Rev-erb alpha (human) modulation; hit rate 0.79% among 370,000; AID 1259318; Rev-erbα–FITC-DNA binding, fluorescence polarization, 90 min; P20393; activity, % at 10 µM;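 active = activity above about 14%, limit read from the data; passing the limit was not always enough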;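 also: 0% = DMSO wells with 35 nM protein and 100% = DMSO wells with 750 nM protein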
Target sequence (P20393 whole entry, looked up): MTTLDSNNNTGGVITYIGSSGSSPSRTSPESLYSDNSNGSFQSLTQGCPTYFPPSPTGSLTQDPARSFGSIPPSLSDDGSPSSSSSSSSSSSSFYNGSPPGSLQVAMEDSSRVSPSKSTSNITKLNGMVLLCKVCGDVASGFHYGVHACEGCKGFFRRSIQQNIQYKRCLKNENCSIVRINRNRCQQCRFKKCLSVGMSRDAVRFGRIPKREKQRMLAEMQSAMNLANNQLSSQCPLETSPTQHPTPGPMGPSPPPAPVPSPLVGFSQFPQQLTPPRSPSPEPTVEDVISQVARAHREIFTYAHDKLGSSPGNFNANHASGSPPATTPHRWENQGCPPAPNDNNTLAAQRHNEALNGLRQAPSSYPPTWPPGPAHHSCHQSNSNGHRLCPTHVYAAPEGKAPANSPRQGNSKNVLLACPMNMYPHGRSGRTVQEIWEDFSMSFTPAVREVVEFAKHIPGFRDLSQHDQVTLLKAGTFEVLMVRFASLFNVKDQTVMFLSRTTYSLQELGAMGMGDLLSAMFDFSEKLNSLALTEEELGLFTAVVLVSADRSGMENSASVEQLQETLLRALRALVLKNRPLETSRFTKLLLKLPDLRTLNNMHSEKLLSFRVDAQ
HNF4A DNA FP: change in binding of human HNF4 alpha to DNA; HNF4a-FITC DNA binding, fluorescence polarization, 1 h; activity change, % at 10 µM; hit rate 0.3% among 360,000; in the data active = activity change above about 30%, passing the limit was not always enough
aDG glyco up: increases alpha dystroglycan glycosylation; Pro5-aDG cells, alpha-DG glycosylation AlphaScreen (IIH6); 0% Pro5, 100% B10-LARGE cell signal; activation, % at 10 µM; hit rate 0.22% among 360,000;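 active = activation of at least 8% versus controls, or a plate z-score of at least 8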;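 also: Pro5 are CHO cells carrying HIG-tagged alpha-DG that lacks glycosylation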
CSN deneddyl inh: blocks human CSN-mediated cullin deneddylation; hit rate 0.38% among 360,000; Purified CSN, SCF-Nedd8-OG deneddylation, fluorescence polarization; inhibition, % at 12.5 µM; Q92905;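 active = pattern-corrected inhibition above about 35%, with an unprinted fluorescence ratio check between 0.5 and 1.5, limit read from the data, passing the limit was not always enough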;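 also: 0% = enzyme with substrate and 100% = substrate without enzyme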
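Detection – fluorescence polarization · System – HEK293T-derived human Csn5 enzyme · Controls – substrate-only high control, full reaction low control · Timing – 90 min, room temperature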
NR1D1 mod conf: confirmation of modulators of human Rev-erb alpha DNA binding | shares compounds with Rev-erbA mod | Rev-erb alpha FITC-DNA binding, fluorescence polarization, 90 min | activation, % at 25 µM | hit rate 61% among 3,000 | AID 1259319;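 active = activation at or above a set limit, or at least 3 SD above the negative control mean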;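 also: 0% = 35 nM protein with DMSO and 100% = 750 nM protein high control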
RORg DNA counter: affects RORgamma DNA binding in a Rev-erb alpha counter-screen; shares compounds with Rev-erbA mod; purified RORgamma protein-FITC-DNA binding, fluorescence polarization; IC50, µM; hit rate 8% among 910; AID 1259320;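 active = Compounds whose fitted half-maximal concentration for disrupting protein-DNA binding is below 10 micromolar; the record names Rev-erb in its text, so the target is in doubt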
* hit, by the source's call.

For CCN(CC)c1nc(Oc2ccc(=O)[nH]n2)nc(N2CCOCC2)n1 the results were Rev-erbA mod 3.4, HNF4A DNA FP 0.0, aDG glyco up -0.2 and CSN deneddyl inh -10.2.
CCc1ccccc1NC(=O)CSc1nc2c(c(-c3ccco3)c1C#N)CCCC2 was read as Rev-erbA mod 29.5*, HNF4A DNA FP 0.7, aDG glyco up 0.4, CSN deneddyl inh -1.9 and NR1D1 mod conf 19.6*.
`C=C[C@H]1CN2CC[C@@H]1C[C@@H]2[C@H](O)c1ccnc2ccc(OC)cc12` gave Rev-erbA mod 2.9.
CCC(C)(C)NC(=O)CN(Cc1ccc2c(c1)OCO2)C(=O)CCC(=O)Nc1nccs1 was read as Rev-erbA mod -10.2, HNF4A DNA FP -2.4, aDG glyco up -0.3 and CSN deneddyl inh -4.6.
For CN1CC=C(c2ccccc2)N(c2ccc(Br)cc2)C1=O the results were Rev-erbA mod -2.0.
Screening COc1ccc(C(=O)OCC(=O)Nc2nc3c(F)c(F)c(F)cc3s2)cc1OC returned Rev-erbA mod 19.9*, HNF4A DNA FP 5.8, aDG glyco up -0.1, CSN deneddyl inh -7.6 and NR1D1 mod conf 3.1.
`CC(C)(C)OC(=O)[C@H](Cc1ccccc1)NC(=O)c1nc[nH]c1C(=O)N[C@@H](Cc1ccccc1)C(=O)OC(C)(C)C` gave Rev-erbA mod -4.6, HNF4A DNA FP 6.2, aDG glyco up -0.3 and CSN deneddyl inh 1.7.
`O=C(CSc1nnc2ccc(-c3ccccn3)nn12)Nc1ccc(F)cc1` gave Rev-erbA mod 4.0, HNF4A DNA FP -3.8, aDG glyco up 0.1 and CSN deneddyl inh -0.3.
Screening CCOc1ccc(-n2c(SCC(=O)N3CCc4ccccc43)nnc2-c2c[nH]c3ccccc23)cc1 returned Rev-erbA mod 93.0*, HNF4A DNA FP 37.5*, aDG glyco up 0.1, CSN deneddyl inh 140.7* and NR1D1 mod conf 23.9*.
Screening O=C(CSc1nc2ccccc2nc1N1CCCCC1)N1CCN(S(=O)(=O)c2cc(Cl)ccc2Cl)CC1 returned Rev-erbA mod 28.2*, NR1D1 mod conf 29.6* and RORg DNA counter >40.
For COc1ccc(/C=N/NC(=O)Nc2cccc3nsnc23)c(OC)c1 the results were Rev-erbA mod 68.1*, HNF4A DNA FP 11.8, aDG glyco up 0.6, CSN deneddyl inh 31.2 and NR1D1 mod conf 23.6*.
COc1ccccc1NCc1nc2ccccc2n1C was read as Rev-erbA mod 14.8.
`NNC(=O)COc1ccc(-c2nccc(-c3ccc(F)cc3)n2)cc1` gave Rev-erbA mod 2.0, HNF4A DNA FP 1.1, aDG glyco up -0.1 and CSN deneddyl inh 1.6.
`CCCCCCC(=O)O[C@H]1CC[C@H]2[C@@H]3CCc4cc(O)ccc4[C@H]3CC[C@]12C` gave Rev-erbA mod 7.1.
Screening Clc1ccc(-n2c(SCc3cccc4ccccc34)nnc2-c2ccccc2)cc1 returned Rev-erbA mod 2.7.
C[C@H]1CC2C([C@@H](O)C[C@@]3(C)C2CC[C@]3(O)C(=O)CO)[C@@]2(C)C=CC(=O)C=C12 (stereo partly drawn) was read as Rev-erbA mod 1.6.
For CC1CC1C(=O)Nc1nc(-c2cccs2)c(-c2cccs2)s1 (stereo not drawn) the results were Rev-erbA mod 53.4*, HNF4A DNA FP -0.7, aDG glyco up 0.1, CSN deneddyl inh 1.9, NR1D1 mod conf 74.8* and RORg DNA counter inactive.
`Cc1cccc(C)c1OCc1cc(C(=O)N2CCN(C3CCCC3)CC2)no1` gave Rev-erbA mod -5.8, HNF4A DNA FP -1.2, aDG glyco up -0.3 and CSN deneddyl inh -8.4.
For COc1cccc(CN2CCC(n3nccc3NC(=O)C3CC3)CC2)c1 the results were Rev-erbA mod 0.1, HNF4A DNA FP 5.5, aDG glyco up 0.2 and CSN deneddyl inh -4.9.
Screening CN1C(=O)c2cc(NS(=O)(=O)c3ccc(F)cc3)ccc2OC[C@H]2O[C@@H](CC(=O)NCC(F)(F)F)CC[C@@H]21 returned Rev-erbA mod 130.4*, NR1D1 mod conf 79.5* and RORg DNA counter 7.22*.
`O=C(NCCOc1ccccc1)c1ccc2c(c1)S(=O)(=O)c1cc(Cl)ccc1C2=O` gave Rev-erbA mod 23.5*, HNF4A DNA FP 0.0, aDG glyco up 0.1, CSN deneddyl inh -4.5 and NR1D1 mod conf 15.3.
Screening Cc1cccc(C)c1NC(=O)CSc1ncnc2[nH]ncc12 returned Rev-erbA mod 23.1*, HNF4A DNA FP 5.2, aDG glyco up -0.1, CSN deneddyl inh 0.7 and NR1D1 mod conf 18.3*.
